# Assay results from different studies.
# Protocols differ between the studies behind these lines.
Structure (SMILES),cell line,test,setting,measurement,result
CCCCCCCCCCCCCCCCCCOc1cccc(CC(=O)OCC[N+]2(C)CCCCC2)c1,NCI-H23,"cell growth or viability, SRB",10 µM,inhibition,16.1%
C(=N\Nc1cc(N/N=C/c2cccc3cccnc23)nc(-c2ccccc2)n1)/c1cccc2cccnc12,Bel-7402,"cell growth or viability, MTT",48 h,IC50,11.1 µM
NCCC(=O)Nc1ccccc1/N=c1\cc(-c2ccc3nc(N)oc3c2)oc2ccccc12,MOLM-13,"cell growth or viability, CCK-8",1 µM,inhibition,60.4%
[NH2][Pt]([NH2])([Cl])[Cl],SW1573,"cell growth or viability, SRB",,GI50,2.7 µM
CCNNC(=O)c1ccc(CN(CC(=O)NCc2ccccc2)C(=O)c2ccc(N(C)C)cc2)cc1,A2780cisR,"cell growth or viability, MTT",72 h,IC50,4.62 µM
CCCCCCCCCCCCCCCCCCOc1ccccc1CC(=O)OCC[N+]1(C)CCOCC1,NCI-H23,"cell growth or viability, SRB",10 µM,inhibition,33.5%
N#CSCc1cc(=O)oc2cc(O)ccc12,SW1573,"cell growth or viability, SRB",,GI50,5.5 µM
O=C(Nc1ccccc1/N=c1\cc(-c2ccc3c(c2)OCO3)oc2ccccc12)N1CCNCC1,MOLM-13,"cell growth or viability, CCK-8",1 µM,inhibition,1.47%
COC(=O)[C@H]1[C@@H](O)[C@@]2(O)c3c(OC)cc(O[C@@H]4O[C@@H]([C@H](O)CO)CO[C@H]4OC)cc3O[C@@]2(c2ccc(OC)cc2)[C@@H]1c1ccccc1,C6661,"cell growth or viability, MTS",48 h,IC50,0.007 µM
COc1ncnc(C2CC2)c1-c1ncc2cnn(Cc3ccc(-c4nc(C(F)(F)F)cn4C(C)C)cc3)c2n1,CHP-212,"cell growth or viability, SRB",25 µM,viability,76.7%
C[C@@H]1COCCN1c1cc(C2([S@](C)(=N)=O)CC2)nc(-c2cc[nH]c3nccc2-3)n1,CT26,"cell growth or viability, ATP luminescence",48 h,IC50,8.64 µM
O=C(C[C@@H](C(F)F)n1ccc(F)n1)N1CCC(O)(Cn2cnc3c(cnn3-c3ccc(F)cc3)c2=O)CC1,CHP-212,"cell growth or viability, SRB",82.3 nM,viability,47.2%
CC(C)(C)[C@H](N)C(=O)Nc1ccccc1/N=c1\cc(-c2ccc3c(c2)OCO3)oc2ccccc12,MOLM-13,"cell growth or viability, CCK-8",1 µM,inhibition,4.05%
CCCCCCCCCCCCCCCCCCOc1ccc(CC(=O)OCC[N+]2(C)CCCCC2)cc1,NCI-H23,"cell growth or viability, SRB",10 µM,inhibition,13.3%
NCC(=O)Nc1ccccc1/N=c1\cc(-c2ccc3c(c2)OCCO3)oc2ccccc12,MOLM-13,"cell growth or viability, CCK-8",1 µM,inhibition,-2.55%
CC(=O)O[C@H]1C(=O)[C@@]2(C)[C@H]([C@H](OC(=O)c3ccccc3)[C@]3(O)C[C@H](OC(=O)[C@H](O)[C@@H](NC(=O)c4ccccc4)c4ccccc4)C(C)=C1C3(C)C)[C@]1(OC(C)=O)CO[C@@H]1C[C@@H]2O,CHP-212,"cell growth or viability, SRB",10 µM,viability,5.97%
NCCC(=O)Nc1ccccc1/N=c1\cc(-c2ccc3nc(N)oc3c2)oc2cc(O)ccc12,MOLM-13,"cell growth or viability, CCK-8",1 µM,inhibition,3.71%
C=C(C)[C@@H]1CC[C@]2(C)CC[C@]3(C)[C@H](CC[C@@H]4[C@@]5(C)CC[C@H](O)C(C)(C)[C@@H]5CC[C@]43C)[C@@H]12,SIM-A9,"NO release, inhibitor, Griess","106.7 µM, LPS-stimulated",inhibition,1.81%
CCCCCCCCCCCCCCCCCCOc1cccc(CC(=O)OCC[N+](C)(C)C)c1,NCI-H23,"cell growth or viability, SRB",10 µM,inhibition,11%
CNC(=O)c1cc(Oc2ccc(NC(=O)Nc3ccc(Cl)c(C(F)(F)F)c3)cc2)ccn1,Bel-7402,"cell growth or viability, MTT",48 h,IC50,5.06 µM
O=C(N[C@@H](CSCc1ccccc1)C(=O)NO)c1ccccc1,NCI-H1573,"cell growth or viability, MTT",48 h,IC50,11.3 µM
CCCCCCCCCCCCCCCCCCOc1ccccc1CC(=O)OCC[N+](CC)(CC)CC,NCI-H23,"cell growth or viability, SRB",10 µM,inhibition,86.9%
O=C(N[C@@H](CSCc1ccc([N+](=O)[O-])cc1)C(=O)NO)c1ccccc1,NCI-H1573,"cell growth or viability, MTT",48 h,IC50,2.37 µM
CCCCCCCCCCCCCCCCCCOc1ccc(CC(=O)OCC[N+](CC)(CC)CC)cc1,NCI-H23,"cell growth or viability, SRB",10 µM,inhibition,39.5%
NCCCCC(=O)Nc1ccccc1/N=c1\cc(-c2ccc3c(c2)OCO3)oc2ccccc12,MOLM-13,"cell growth or viability, CCK-8",1 µM,inhibition,-0.26%
CC(C)C[C@H](NC(=O)[C@H](Cc1ccccc1)NC(=O)c1cnccn1)B(O)O,CHP-212,"cell growth or viability, SRB",41.15 nM,viability,90.7%
Oc1cccc(-c2nc(N3CCOCC3)c3oc4ncccc4c3n2)c1,MOLM-13,"cell growth or viability, CCK-8",1 µM,inhibition,14.3%
CNCc1ccc(-c2cc(-c3nc(-c4ccc(S(=O)(=O)C(C)C)cc4)cnc3N)on2)cc1,CT26,"cell growth or viability, ATP luminescence",48 h,IC50,1.98 µM
COCCC(=O)Nc1ccccc1/N=c1\cc(-c2ccc3nc(N)oc3c2)oc2ccccc12,MOLM-13,"cell growth or viability, CCK-8",1 µM,inhibition,2.66%
CCCCCCCCCCCCCCCCCCOc1ccc(CC(=O)OCC[N+]2(C)CCOCC2)cc1,NCI-H23,"cell growth or viability, SRB",10 µM,inhibition,5.91%
C(=N\Nc1cc(N/N=C/c2ccc3ccccc3n2)nc(-c2ccccc2)n1)/c1ccc2ccccc2n1,Bel-7402,"cell growth or viability, MTT",48 h,IC50,10.2 µM
CCCCCCCCCCCCCCCCCCOc1cccc(CC(=O)OCC[N+](CC)(CC)CC)c1,NCI-H23,"cell growth or viability, SRB",10 µM,inhibition,64.3%
COc1cccc2c1C(=O)c1c(O)c3c(c(O)c1C2=O)C[C@@](O)(C(=O)CO)C[C@@H]3O[C@H]1C[C@H](N)[C@H](O)[C@H](C)O1,CHP-212,"cell growth or viability, SRB",41.15 nM,viability,50.8%
